RBBP9 inh: blocks human serine hydrolase RBBP9; O75884; recombinant RBBP9, FP-Rh probe fluorescence polarization; inhibition, % at 7.94 µM; 220,000 tested, 0.2% active; AID 1515;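 active = inhibition above the campaign mean of all tested compounds plus 3 SD, cut at about 14% in these data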;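 note: plate controls were DMSO wells with RBBP9 for no effect and wells lacking RBBP9 protein for full effect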
Target sequence (O75884 whole entry, looked up): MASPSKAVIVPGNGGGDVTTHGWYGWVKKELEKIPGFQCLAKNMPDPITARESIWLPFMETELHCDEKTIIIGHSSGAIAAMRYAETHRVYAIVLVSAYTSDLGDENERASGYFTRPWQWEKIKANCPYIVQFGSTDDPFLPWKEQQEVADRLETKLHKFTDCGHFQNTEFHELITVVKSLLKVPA
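System: RBBP9 protein | Quantity: 2.5 µM RBBP9 dispensing solution, before mixing | Reagent: FP-Rh probe, 375 nM dispensing solution | Timing: Enzyme-compound preincubation 30 min, then probe labeling 45 min, 25 °C | Measured by: Fluorescence polarization | Read-out: % inhibition | Replication: One well per compound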
SIAE inh: human SIAE inhibition, primary screen | Q9HAT2 | SIAE FP-Rh probe binding, fluorescence polarization | inhibition, % at 9.66 µM | 370,000 tested, 0.69% active | AID 1053197;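 active = inhibition above a cutoff: mean of compounds within the control limits plus 3 SD of those, cut at about 17% in these data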;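 note: 0% = plate median of compound wells and 100% = probe without SIAE protein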
mABHD4 FP: inhibits mouse alpha/beta hydrolase domain 4; AID 720543; inhibition, % at 8.92 µM; 370,000 tested, 0.54% active; purified mABHD4, FP-Rh probe fluorescence polarization; Q8VD66;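 active = inhibition exceeding the mean over every tested compound plus 3 SD, cut at about 30% in these data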;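 note: 0% = plate median of compound wells and 100% = S159A mutant with DMSO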
Target sequence (Q8VD66 whole entry, looked up, the tested form may be a part): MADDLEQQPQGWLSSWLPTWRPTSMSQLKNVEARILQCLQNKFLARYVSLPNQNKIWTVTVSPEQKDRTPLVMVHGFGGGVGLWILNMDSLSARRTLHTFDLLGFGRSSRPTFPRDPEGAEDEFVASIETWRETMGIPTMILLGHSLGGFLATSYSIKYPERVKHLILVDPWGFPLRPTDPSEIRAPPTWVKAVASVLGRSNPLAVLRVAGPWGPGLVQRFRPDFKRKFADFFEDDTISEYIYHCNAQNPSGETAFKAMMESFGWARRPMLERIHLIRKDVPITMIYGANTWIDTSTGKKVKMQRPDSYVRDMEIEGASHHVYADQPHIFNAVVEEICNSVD
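Assay system: mouse ABHD4 enzyme, wild type / Also added: fluorescent activity-based probe FP-Rh / Doses: single nominal dose of 8.92 µM, 0.89% DMSO final / Timing: 45 min compound pre-incubation plus 60 min probe step, 25 °C / Signal: FP readout, ex 525 nm / em 598 nm / Control set: S159A mutant/DMSO as 100%, compound-well median as 0%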
HTRA1 inhibitor: inhibitors of human serine peptidase HTRA1; 340,000 tested, 0.5% active; recombinant HTRA1, FP-rhodamine activity-based probe, fluorescence polarization; Q92743; inhibition, % at 5.96 µM; in the data active = inhibition above about 36%;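 note: 0% = enzyme with DMSO and 100% = wells lacking enzyme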
HTRA1 conf: confirmation of human HTRA1 inhibitors | shares compounds with HTRA1 inhibitor | recombinant HTRA1, FP-rhodamine activity-based probe, fluorescence polarization | inhibition, % at 5.96 µM | 1,600 tested, 66% active;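 active = mean inhibition over three repeats above a set limit taken from the earlier primary screen, cut at about 37% in these data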;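 note: 0% = HTRA1 with DMSO and 100% = wells lacking HTRA1; inhibitors block probe binding so polarization drops and inhibition rises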
ABHD4 confirm: confirmation of mouse ABHD4 inhibitors; inhibition, % at 8.92 µM; 1,800 tested, 55% active; purified mABHD4, FP-Rh probe fluorescence polarization; shares compounds with mABHD4 FP;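 active = mean inhibition across replicates above the hit cutoff set in the primary screen, cut at about 30% in these data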;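 note: 0% = wild-type ABHD4 with DMSO and 100% = catalytically dead S159A mutant with DMSO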
Starred values were filed as active, the others as inactive; x = no result given; ! = not confirmed by another sample. Shown are actives, neighbours in structure and some others; about 1.4% of the full set was active somewhere.

SMILES | RBBP9 inh | SIAE inh | mABHD4 FP | HTRA1 inhibitor | HTRA1 conf | ABHD4 confirm
CCCc1ccc(Oc2cn[nH]c2-c2ccc(O)cc2O)cc1 | -7 | 8 | -4 | 16 | x | x
COC(=O)c1nn(-c2ccc(OC)cc2)c(=O)cc1NN | 6 | 6 | 6 | -4 | x | x
CNc1cncc(-c2ccoc2)n1 | x | 16 | 7 | x | x | x
COc1cccc(N2CCN(CC(=O)NCc3c(F)cccc3F)CC2)c1 | x | 3 | 5 | x | x | x
CN1CCc2cccc3c2[C@H]1Cc1ccc(O)c(O)c1-3 | 28* | 18*! | 88* | 59* | 50* | 28
CCCC(=O)NC(c1cccc([N+](=O)[O-])c1)c1ccc2cccnc2c1O (configuration not stated) | x | 9 | 17 | 22 | x | x
Cc1ccc(C)c(N(CC(=O)NC2CCCC2)C(=O)CCC(=O)Nc2nccs2)c1 | x | -68 | 0 | 0 | x | x
Cc1cc(NS(=O)(=O)c2ccc(NC(=O)CSc3nnc(-c4ccncc4)n3Cc3ccco3)cc2)nc(C)n1 | x | -6 | 0 | x | x | x
Cc1ccsc1C=Nn1c(-c2n[nH]c3c2CCC3)n[nH]c1=S | x | 11 | 1 | x | x | x
C=CCn1c(SCC(=O)N2CC(C)OC(C)C2)nnc1-c1ccncc1 (configuration not stated) | x | 8 | 7 | 0 | x | x
O=C(NC1CC1)C1Nc2ccc(OC(F)(F)F)cc2C2C=CCC12 (configuration not stated) | x | 3 | 28 | 48* | -3 | x
O=C(/C=C/c1ccc(-c2ccccc2[N+](=O)[O-])o1)c1ccc(Br)cc1 | -7 | 7 | 21 | -26 | x | x
Cc1ccsc1C(=O)N1CC=C(c2ccccc2)CC1 | x | 3 | 5 | -1 | x | x
CCn1nc(NS(=O)(=O)c2ccccc2)c2cc3cccc(C)c3nc21 | -3 | 0 | 4 | -7 | x | x
CN(C)c1ccc(C=c2c3ccccc3n3c2c2ccccc2[n+]3C)cc1 | x | 17* | 58* | 87* | 90* | x
CCN(CC)c1ccc(/C=N/Nc2nc3ccccc3[nH]2)cc1 | -6 | 17 | 30* | 35 | x | 47*
Cc1cc(/C=C2/NC(=O)N(Cc3ccccc3F)C2=O)c(C)n1C | -3 | 2 | 7 | 13 | x | x
CCc1ccccc1CNC(=O)C1CCC(CNS(=O)(=O)c2cccc3cccnc23)CC1 (configuration not stated) | x | -13 | -11 | x | x | x
Oc1ccc2ccccc2c1C1Nc2cccc3cccc(c23)N1 | 5 | x | x | 52* | 23 | x
COc1ccc(Nc2c([N+](=O)[O-])ccc3c2=NC2(CCCCC2)N=3)cc1 | 2 | 5 | 31* | 55* | 52* | 40*
CCOC(=O)c1c2c(n(Cc3ccccc3)c1C)C(=O)C(=O)c1ccccc1-2 | x | 13 | 39* | 46* | 43* | 54*
COC(=O)c1c(C(=O)OC)c2cccc3cc(-c4ccccc4)c4ccc1c4n32 | -2 | 8 | 36* | 39* | 58* | 35*
C=CCn1c(SCC(=O)c2ccc(O)c(O)c2)nnc1-c1cccc(OC)c1 | x | 1 | 25 | 38* | 67* | x
CN(C)c1ccc(C(CNC(=O)c2ccccc2Br)c2c[nH]c3ccccc23)cc1 (configuration not stated) | 2 | 4 | 4 | 13 | x | x
COC(=O)C1=C(C)N(Cc2cccc(C(F)(F)F)c2)C(=NCC2CC2)NC1c1ccc(F)cc1 (configuration not stated) | x | 9 | 10 | x | x | x
SMILES | RBBP9 inh | SIAE inh | mABHD4 FP | HTRA1 inhibitor | HTRA1 conf | ABHD4 confirm
Cc1cccc(C)c1N=Nc1c(C)cc(O)cc1C | x | 11 | 32* | 47* | 50* | 39*
CNC(=O)COc1ccc(Cl)c2cccnc12 | 0 | 4 | 5 | -1 | x | x
C[n+]1c(-c2ccccc2)cc2c(=Cc3ccc([N+](=O)[O-])cc3)c3ccccc3n21 | x | 4 | 31* | 80* | 25 | 38*
CCC(=Nc1ccc(N)cc1)C1=C(O)C(C(=O)OC)C(C)(C)CC1=O (configuration not stated) | 1 | 25* | 82* | 53* | 1 | 23
O=C(CSc1nnc(-c2cccnc2)o1)Nc1cccc(Cl)c1 | x | -1 | -4 | 7 | x | x
CC(CC(=O)N1CCc2ccccc21)n1cccn1 (configuration not stated) | x | 1 | -5 | 1 | x | x
CC1CCN(C2=C(NS(=O)(=O)c3ccc(Br)cc3)C(=O)c3ccccc3C2=O)CC1 | x | 8 | 41* | 36* | 86* | 65*
COC(=O)CCCn1cc(CN(C)C2CN(Cc3cn(CCCC(=O)OC)nn3)S(=O)(=O)C2)nn1 (configuration not stated) | x | 1 | 1 | x | x | x
Oc1cc(CNCc2ccccc2)c(O)cc1CNCc1ccccc1 | x | 12 | 41* | 57* | 52* | 58*
NC(=O)C1CCN(c2nc(-c3ccc(N)cc3)cs2)CC1 | x | -5 | 7 | x | x | x
CNc1ccc(Br)cc(C(=O)/C=C/c2cccc(OC)c2OC)c1=O | 5 | 12 | 39* | 39* | 32 | 34*
CCCCC(=O)NC(c1ccc(Cl)cc1)c1ccc2cccnc2c1O (configuration not stated) | x | 13 | 14 | 40* | 44* | x
O=C1c2ccccc2C(=O)c2c(/C=C/N3CCCCC3)ccnc21 | x | 11 | 46* | 61* | 64* | 36*
Cc1cc(SCC(=O)N/N=C/c2ccc(O)c(O)c2)nc2ccccc12 | x | 3 | 35* | 78* | 74* | 31*
C=C1c2cccc(O)c2C(=O)C2C(=O)[C@]3(O)C(=O)C(C(N)=O)C(=O)[C@@H](N(C)C)[C@@H]3[C@@H](O)[C@H]12 (some centres not stated) | x | 47* | 85* | 46* | 38* | 17
O=C(CSc1nc2ccccc2o1)N/N=C/c1ccc(O)c(O)c1 | -7 | 16 | 34* | 37* | 66* | 29
O=C1C(NS(=O)(=O)c2ccccc2)=C(N2CCN(c3ccc(F)cc3)CC2)C(=O)c2ccccc21 | -6 | 2 | 53* | 48* | 63* | 63*
CC1CCCCC1NC(=O)COC(=O)c1c2c(nc3ccccc13)/C(=C/c1ccco1)CC2 (configuration not stated) | -6 | 17 | 38* | 81* | 23 | 20
O=C(O)c1cccc(N/N=C(\N=Nc2ccccc2)c2ccccc2)c1 | x | 7 | 72* | 59* | 74* | 104*
O=C(N/N=C/c1cc2c(cc1[N+](=O)[O-])OCO2)c1ccc2c(c1)OCO2 | x | -4 | 10 | 0 | x | x
CCOC(=O)N(C)c1c(CC)nc2c(OCc3ccccc3)cccn12 | x | 2 | -2 | x | x | x
Cc1ccc(SCc2cc(=O)c3c(=O)n(-c4ccccc4)[nH]c3[nH]2)cc1 | -3 | 16 | 54* | 56* | 8 | 35*
CCN(CC)c1ccc(C(NC(=O)C(C)C)c2ccc3cccnc3c2O)cc1 (configuration not stated) | x | 15 | 5 | 56* | 61* | x

Source: PubChem (The Scripps Research Institute Molecular Screening Center)
